Data from ChEMBL document CHEMBL4808175 (J Med Chem, 2021).
Blank lines part the entries; values can stand above or below the compound they belong to.

Key:
[1] = target: T1, cGMP-specific 3',5'-cyclic phosphodiesterase (Homo sapiens, UniProt O76074); assay: Inhibition of recombinant full length GST-tagged PDE5A1 (unknown origin) expressed in baculovirus infected Sf9 insect cells using TAMRA-cGMP as substrate incubated for 1.5 hrs by IMAP-FP assay
[2] = Protein binding in human plasma assessed as bound fraction by HPLC-MS/MS analysis; assay type: ADME, cell-free
Outline: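 Human plasma spiked with compound at 10 μM, 1% DMSO final. Dialyzed against PBS pH 7.4 for 4 h at 37 °C. Both compartments diluted, acetonitrile-precipitated and quantified by HPLC-MS/MS. An undialyzed spiked control served for recovery; duplicates.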

[3] = target: Cone cGMP-specific 3',5'-cyclic phosphodiesterase subunit alpha' (Homo sapiens, UniProt P51160); assay: Inhibition of recombinant full length GST-tagged PDE6C (unknown origin) expressed in baculovirus infected Sf9 insect cells using TAMRA-cGMP as substrate incubated for 1.5 hrs by IMAP-FP assay
Outline: (§1)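 PDE enzymes incubated with compound or vehicle and 50 nM TAMRA-cGMP or FAM-cAMP substrate for 1.5 h at 30 °C. Activity read by IMAP fluorescence polarization. IC50 from 10 concentrations, at least two replicates each, fitted by four-parameter logistic. Dose–response repeated at least twice; mean of at least two experiments.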

[4] = target: T2, cGMP-dependent 3',5'-cyclic phosphodiesterase (Homo sapiens, UniProt O00408); assay: Inhibition of recombinant full length GST-tagged PDE2A (unknown origin) expressed in baculovirus infected Sf9 insect cells using FAM-cAMP as substrate incubated for 1.5 hrs by IMAP-FP assay; outline: as §1
T2 sequence (O00408 whole entry): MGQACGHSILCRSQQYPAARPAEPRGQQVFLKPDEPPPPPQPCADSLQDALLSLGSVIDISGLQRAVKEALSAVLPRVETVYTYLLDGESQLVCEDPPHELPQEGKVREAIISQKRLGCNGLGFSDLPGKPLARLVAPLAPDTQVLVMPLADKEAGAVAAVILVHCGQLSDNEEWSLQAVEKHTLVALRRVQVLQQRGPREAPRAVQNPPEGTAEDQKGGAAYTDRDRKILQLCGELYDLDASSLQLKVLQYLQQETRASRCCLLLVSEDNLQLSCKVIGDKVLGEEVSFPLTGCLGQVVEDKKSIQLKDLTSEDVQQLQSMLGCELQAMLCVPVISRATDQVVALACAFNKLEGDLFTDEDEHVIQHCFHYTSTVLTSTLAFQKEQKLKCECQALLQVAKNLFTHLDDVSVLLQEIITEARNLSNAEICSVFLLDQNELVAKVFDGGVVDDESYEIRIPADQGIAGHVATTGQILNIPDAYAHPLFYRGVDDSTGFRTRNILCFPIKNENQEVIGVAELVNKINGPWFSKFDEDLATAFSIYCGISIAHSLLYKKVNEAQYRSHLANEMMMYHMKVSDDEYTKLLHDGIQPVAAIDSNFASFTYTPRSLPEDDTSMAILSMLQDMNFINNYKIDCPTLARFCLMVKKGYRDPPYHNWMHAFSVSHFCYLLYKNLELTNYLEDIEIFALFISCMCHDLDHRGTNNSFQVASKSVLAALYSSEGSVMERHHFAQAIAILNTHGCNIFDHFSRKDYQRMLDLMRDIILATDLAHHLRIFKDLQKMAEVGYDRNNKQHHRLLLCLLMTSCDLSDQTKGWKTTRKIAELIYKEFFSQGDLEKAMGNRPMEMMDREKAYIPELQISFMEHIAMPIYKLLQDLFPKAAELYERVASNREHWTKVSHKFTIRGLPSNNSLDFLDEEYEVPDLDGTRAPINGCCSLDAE

[5] = target: T3, Dual specificity calcium/calmodulin-dependent 3',5'-cyclic nucleotide phosphodiesterase 1A (Homo sapiens, UniProt P54750); assay: Inhibition of recombinant full length GST-tagged PDE1A (unknown origin) expressed in baculovirus infected Sf9 insect cells using TAMRA-cGMP as substrate incubated for 1.5 hrs by IMAP-FP assay; outline: as §1
T3 sequence (P54750 whole entry): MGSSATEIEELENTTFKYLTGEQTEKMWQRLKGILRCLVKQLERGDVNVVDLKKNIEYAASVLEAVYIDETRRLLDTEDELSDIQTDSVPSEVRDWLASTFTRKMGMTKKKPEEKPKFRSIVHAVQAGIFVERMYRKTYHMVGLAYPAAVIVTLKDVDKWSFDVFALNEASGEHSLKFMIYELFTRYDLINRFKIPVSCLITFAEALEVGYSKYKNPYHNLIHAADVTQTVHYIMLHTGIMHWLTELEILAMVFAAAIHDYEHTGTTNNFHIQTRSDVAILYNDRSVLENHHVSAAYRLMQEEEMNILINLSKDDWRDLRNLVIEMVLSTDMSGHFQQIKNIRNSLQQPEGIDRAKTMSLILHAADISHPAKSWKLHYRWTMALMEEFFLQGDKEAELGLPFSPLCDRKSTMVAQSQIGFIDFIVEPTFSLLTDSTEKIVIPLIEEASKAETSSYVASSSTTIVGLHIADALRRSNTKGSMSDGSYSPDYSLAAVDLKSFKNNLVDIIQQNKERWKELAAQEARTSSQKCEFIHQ

[6] = target: T4, cGMP-inhibited 3',5'-cyclic phosphodiesterase 3A (Homo sapiens, UniProt Q14432); assay: Inhibition of recombinant GST-tagged PDE3A (669 to end residues) (unknown origin) expressed in baculovirus infected Sf9 insect cells using TAMRA-cGMP as substrate incubated for 1.5 hrs by IMAP-FP assay; outline: as §1
T4 sequence (Q14432 whole entry): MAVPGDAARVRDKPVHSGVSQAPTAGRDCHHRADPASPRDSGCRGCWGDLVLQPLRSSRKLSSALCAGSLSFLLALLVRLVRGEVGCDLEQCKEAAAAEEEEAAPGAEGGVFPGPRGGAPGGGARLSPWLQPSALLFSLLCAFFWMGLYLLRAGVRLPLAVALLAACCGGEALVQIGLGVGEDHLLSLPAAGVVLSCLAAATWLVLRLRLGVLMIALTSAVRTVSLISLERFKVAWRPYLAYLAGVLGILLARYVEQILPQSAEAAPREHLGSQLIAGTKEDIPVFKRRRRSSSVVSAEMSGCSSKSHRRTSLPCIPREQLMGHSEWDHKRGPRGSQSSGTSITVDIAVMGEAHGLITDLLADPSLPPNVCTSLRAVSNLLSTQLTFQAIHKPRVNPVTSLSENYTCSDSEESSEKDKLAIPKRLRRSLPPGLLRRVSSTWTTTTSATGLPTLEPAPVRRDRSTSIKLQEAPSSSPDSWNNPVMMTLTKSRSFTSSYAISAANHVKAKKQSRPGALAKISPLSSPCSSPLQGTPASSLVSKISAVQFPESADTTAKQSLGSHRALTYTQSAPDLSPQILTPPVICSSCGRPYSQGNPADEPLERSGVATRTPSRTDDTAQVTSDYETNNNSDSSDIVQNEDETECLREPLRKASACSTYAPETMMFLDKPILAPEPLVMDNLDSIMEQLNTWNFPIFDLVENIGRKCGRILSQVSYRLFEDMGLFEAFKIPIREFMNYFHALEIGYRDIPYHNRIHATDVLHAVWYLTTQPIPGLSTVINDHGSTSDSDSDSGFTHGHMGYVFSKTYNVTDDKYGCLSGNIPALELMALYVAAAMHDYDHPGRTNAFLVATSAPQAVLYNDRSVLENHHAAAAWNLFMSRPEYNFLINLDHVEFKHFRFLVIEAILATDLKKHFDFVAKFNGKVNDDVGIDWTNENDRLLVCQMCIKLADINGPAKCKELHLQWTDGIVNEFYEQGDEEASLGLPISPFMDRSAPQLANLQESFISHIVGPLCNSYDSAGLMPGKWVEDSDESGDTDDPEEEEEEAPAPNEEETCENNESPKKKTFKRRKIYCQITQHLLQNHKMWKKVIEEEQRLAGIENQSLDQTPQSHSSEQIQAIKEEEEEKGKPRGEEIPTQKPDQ

[7] = target: T5, Dual 3',5'-cyclic-AMP and -GMP phosphodiesterase 11A (Homo sapiens, UniProt Q9HCR9); assay: Inhibition of recombinant GST-tagged full length PDE11A4 (unknown origin) expressed in baculovirus infected Sf9 insect cells using FAM-cAMP as substrate incubated for 1.5 hrs by IMAP-FP assay; outline: as §1
T5 sequence (Q9HCR9 whole entry): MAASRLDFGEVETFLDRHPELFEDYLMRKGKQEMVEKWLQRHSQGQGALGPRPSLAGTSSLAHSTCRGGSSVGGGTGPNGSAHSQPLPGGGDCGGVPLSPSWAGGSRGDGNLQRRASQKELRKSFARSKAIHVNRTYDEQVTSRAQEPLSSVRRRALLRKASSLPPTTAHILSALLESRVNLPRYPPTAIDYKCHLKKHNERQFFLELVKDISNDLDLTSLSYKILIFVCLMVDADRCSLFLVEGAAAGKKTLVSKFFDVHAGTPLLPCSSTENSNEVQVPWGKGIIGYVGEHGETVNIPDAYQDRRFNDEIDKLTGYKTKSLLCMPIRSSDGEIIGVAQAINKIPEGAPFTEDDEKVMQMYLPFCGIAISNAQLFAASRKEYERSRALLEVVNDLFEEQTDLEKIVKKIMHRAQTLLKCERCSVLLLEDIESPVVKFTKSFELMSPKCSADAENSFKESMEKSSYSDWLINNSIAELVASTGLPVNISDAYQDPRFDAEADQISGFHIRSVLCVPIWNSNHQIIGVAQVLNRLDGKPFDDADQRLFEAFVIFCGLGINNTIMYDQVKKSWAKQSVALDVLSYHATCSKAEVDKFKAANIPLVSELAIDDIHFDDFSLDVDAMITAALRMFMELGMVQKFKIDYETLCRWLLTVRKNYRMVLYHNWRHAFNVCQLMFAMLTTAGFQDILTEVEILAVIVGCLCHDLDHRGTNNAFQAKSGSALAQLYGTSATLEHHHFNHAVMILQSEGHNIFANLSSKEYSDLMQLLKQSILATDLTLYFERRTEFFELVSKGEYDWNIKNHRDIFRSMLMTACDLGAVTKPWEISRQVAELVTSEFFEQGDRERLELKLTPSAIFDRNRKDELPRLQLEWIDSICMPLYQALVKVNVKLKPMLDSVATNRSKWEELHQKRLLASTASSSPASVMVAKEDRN

[8] = target: T6, cAMP and cAMP-inhibited cGMP 3',5'-cyclic phosphodiesterase 10A (Homo sapiens, UniProt Q9Y233); assay: Inhibition of recombinant GST-tagged full length PDE10A2 (unknown origin) expressed in baculovirus infected Sf9 insect cells using FAM-cAMP as substrate incubated for 1.5 hrs by IMAP-FP assay; outline: as §1
T6 sequence (Q9Y233 whole entry): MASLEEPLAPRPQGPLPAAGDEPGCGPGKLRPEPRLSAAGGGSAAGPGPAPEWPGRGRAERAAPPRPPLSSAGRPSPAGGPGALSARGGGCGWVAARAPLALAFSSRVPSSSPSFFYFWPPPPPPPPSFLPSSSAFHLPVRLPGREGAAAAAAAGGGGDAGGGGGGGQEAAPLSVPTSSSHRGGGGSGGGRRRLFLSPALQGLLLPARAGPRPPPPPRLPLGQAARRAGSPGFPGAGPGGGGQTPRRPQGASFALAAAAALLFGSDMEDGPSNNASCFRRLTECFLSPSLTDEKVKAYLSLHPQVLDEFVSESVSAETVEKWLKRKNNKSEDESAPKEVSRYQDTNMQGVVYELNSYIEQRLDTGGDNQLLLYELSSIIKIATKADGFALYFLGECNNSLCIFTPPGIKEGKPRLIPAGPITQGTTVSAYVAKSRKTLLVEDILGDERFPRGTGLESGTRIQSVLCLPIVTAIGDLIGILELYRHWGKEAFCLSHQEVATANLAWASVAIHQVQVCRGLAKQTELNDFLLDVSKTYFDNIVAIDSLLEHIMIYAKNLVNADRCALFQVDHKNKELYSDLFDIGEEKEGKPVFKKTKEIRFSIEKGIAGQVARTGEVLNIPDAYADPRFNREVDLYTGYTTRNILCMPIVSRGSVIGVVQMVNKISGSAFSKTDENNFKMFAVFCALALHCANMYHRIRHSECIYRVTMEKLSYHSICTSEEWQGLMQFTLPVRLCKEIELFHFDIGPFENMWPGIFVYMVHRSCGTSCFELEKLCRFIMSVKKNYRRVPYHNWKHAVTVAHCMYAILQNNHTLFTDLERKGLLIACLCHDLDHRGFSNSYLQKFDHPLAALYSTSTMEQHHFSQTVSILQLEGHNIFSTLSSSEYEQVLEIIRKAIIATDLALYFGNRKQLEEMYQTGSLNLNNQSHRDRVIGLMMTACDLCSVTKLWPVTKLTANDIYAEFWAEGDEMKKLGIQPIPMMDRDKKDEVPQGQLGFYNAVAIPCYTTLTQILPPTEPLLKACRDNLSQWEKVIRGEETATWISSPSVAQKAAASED

[9] = target: High affinity 3',5'-cyclic-AMP phosphodiesterase 7A (Homo sapiens, UniProt Q13946); assay: Inhibition of recombinant GST-tagged PDE7A (122 to end residues) (unknown origin) expressed in baculovirus infected Sf9 insect cells using FAM-cAMP as substrate incubated for 1.5 hrs by IMAP-FP assay; outline: as §1
Sequence of High affinity 3',5'-cyclic-AMP phosphodiesterase 7A (Q13946 whole entry): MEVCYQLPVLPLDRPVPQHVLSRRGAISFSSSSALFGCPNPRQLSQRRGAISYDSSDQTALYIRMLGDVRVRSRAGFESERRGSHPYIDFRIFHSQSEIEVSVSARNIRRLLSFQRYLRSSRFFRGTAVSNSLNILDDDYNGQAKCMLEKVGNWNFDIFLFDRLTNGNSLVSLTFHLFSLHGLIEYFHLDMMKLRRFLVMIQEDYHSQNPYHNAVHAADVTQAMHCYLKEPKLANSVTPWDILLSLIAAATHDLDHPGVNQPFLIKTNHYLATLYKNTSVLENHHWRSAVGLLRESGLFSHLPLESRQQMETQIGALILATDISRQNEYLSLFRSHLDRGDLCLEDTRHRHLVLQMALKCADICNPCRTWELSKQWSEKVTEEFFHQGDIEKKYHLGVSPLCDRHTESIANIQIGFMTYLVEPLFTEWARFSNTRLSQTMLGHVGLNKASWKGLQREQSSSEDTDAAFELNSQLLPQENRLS

[10] = target: T5, Dual 3',5'-cyclic-AMP and -GMP phosphodiesterase 11A; assay: Inhibition of recombinant GST-tagged full length PDE11A4 (unknown origin) expressed in baculovirus infected Sf9 insect cells using TAMRA-cGMP as substrate incubated for 1.5 hrs by IMAP-FP assay; outline: as §1
[11] = target: High affinity cGMP-specific 3',5'-cyclic phosphodiesterase 9A (Homo sapiens, UniProt O76083); assay: Inhibition of recombinant GST-tagged full length PDE9A2 (unknown origin) expressed in baculovirus infected Sf9 insect cells using substrate incubated for 1.5 hrs by IMAP-FP assay
[12] = target: T4, cGMP-inhibited 3',5'-cyclic phosphodiesterase 3A; assay: Inhibition of recombinant GST-tagged PDE3A (669 to end residues) (unknown origin) expressed in baculovirus infected Sf9 insect cells using FAM-cAMP as substrate incubated for 1.5 hrs by IMAP-FP assay; outline: as §1
[13] = target: T6, cAMP and cAMP-inhibited cGMP 3',5'-cyclic phosphodiesterase 10A; assay: Inhibition of recombinant GST-tagged full length PDE10A2 (unknown origin) expressed in baculovirus infected Sf9 insect cells using TAMRA-cGMP as substrate incubated for 1.5 hrs by IMAP-FP assay; outline: as §1
[14] = target: High affinity cAMP-specific and IBMX-insensitive 3',5'-cyclic phosphodiesterase 8A (Homo sapiens, UniProt O60658); assay: Inhibition of recombinant GST-tagged full length PDE8A1 (unknown origin) expressed in baculovirus infected Sf9 insect cells using FAM-cAMP as substrate incubated for 1.5 hrs by IMAP-FP assay; outline: as §1
[15] = target: T2, cGMP-dependent 3',5'-cyclic phosphodiesterase; assay: Inhibition of recombinant full length GST-tagged PDE2A (unknown origin) expressed in baculovirus infected Sf9 insect cells using TAMRA-cGMP as substrate incubated for 1.5 hrs by IMAP-FP assay; outline: as §1
[16] = target: 3',5'-cyclic-AMP phosphodiesterase 4B (Homo sapiens, UniProt Q07343); assay: Inhibition of recombinant full length GST-tagged PDE4B2 (unknown origin) expressed in baculovirus infected Sf9 insect cells using FAM-cAMP as substrate incubated for 1.5 hrs by IMAP-FP assay; outline: as §1
Homo sapiens [17] = species: Homo sapiens; assay: Selectivity ratio of IC50 for recombinant full length GST-tagged PDE6C (unknown origin) expressed in baculovirus infected Sf9 insect cells to IC50 for recombinant full length GST-tagged PDE5A1 (unknown origin) expressed in baculovirus infected Sf9 insect cells using TAMRA-cGMP as substrate incubated for 1.5 hrs by IMAP-FP assay using TAMRA-cGMP as substrate incubated for 1.5 hrs by IMAP-FP assay
Homo sapiens [18] = species: Homo sapiens; assay: Selectivity ratio of IC50 for recombinant GST-tagged full length PDE11A4 (unknown origin) expressed in baculovirus infected Sf9 insect cells to IC50 for recombinant full length GST-tagged PDE5A1 (unknown origin) expressed in baculovirus infected Sf9 insect cells using TAMRA-cGMP as substrate incubated for 1.5 hrs by IMAP-FP assay using TAMRA-cGMP as substrate incubated for 1.5 hrs by IMAP-FP assay
[19] = target: T1, cGMP-specific 3',5'-cyclic phosphodiesterase; assay: Inhibition of PDE5A in HEK293 cells stably transfected with cGMP biosensor assessed as increase in SNP-induced intracellular cGMP level measured after 90 mins by luminescence assay; assay type: cell-based
[20] = target: T3, Dual specificity calcium/calmodulin-dependent 3',5'-cyclic nucleotide phosphodiesterase 1A; assay: Inhibition of recombinant full length GST-tagged PDE1A (unknown origin) expressed in baculovirus infected Sf9 insect cells using FAM-cAMP as substrate incubated for 1.5 hrs by IMAP-FP assay; outline: as §1

- IC50 [1]: 10 µM
Compound: CC(C)(C)C1=NN(c2ccc(C(=O)O)cc2)C(c2ccc(OC(F)(F)F)cc2)C1 (stereo unspecified)

- IC50 [1]: 0.59 µM
Compound: COc1ccc(C2CC(C(C)(C)C)=NN2c2ccc(C(=O)O)cc2)cc1F (stereo unspecified)

- IC50 [1]: 0.13 µM
Compound: CCOc1c(F)cc(C2CC(C(C)(C)C)=NN2c2ccc(C(=O)N3CCN(C)CC3)cc2)cc1F (stereo unspecified)

- IC50 [1]: 1.44 µM
Compound: COc1ccc(C2C3Cc4ccccc4C3=NN2c2ccc(C(=O)O)cc2)cc1 (stereo unspecified)

- IC50 [1]: 10.1 µM
Compound: COc1cc(C2CC(C(C)(C)C)=NN2c2ccc(C(=O)O)cc2)ccc1F (stereo unspecified)

- IC50 [1]: 0.19 µM
Compound: COc1ccc(C2CC(C(C)(C)C)=NN2c2ccc(C(=O)N3CCN(C)CC3)cc2)cc1Cl (stereo unspecified)

- IC50 [1]: 0.13 µM
Compound: COc1ccc(C2CC(c3ccccc3C)=NN2c2ccc(C(=O)O)cc2)cc1F (stereo unspecified)

- PPB [2]: 98%
Compound: CCCC(=O)Nc1ccc(OCC(O)CNC(C)C)c(C(C)=O)c1 (stereo unspecified) [ACEBUTOLOL]

- IC50 [1]: 0.078 µM
Compound: COc1ccc(C2CC(c3ccccc3)=NN2c2ccc(C(=O)N3CCN(C)CC3)cc2)cc1 (stereo unspecified)

- IC50 [1]: 0.5 µM
Compound: COc1ccc(C2CC(c3ccccc3C)=NN2c2ccc(C(=O)O)cc2)cc1 (stereo unspecified)

- IC50 [1]: 1.29 µM
Compound: COc1cc(C2CC(C(C)(C)C)=NN2c2ccc(C(=O)N3CCN(C)CC3)cc2)ccc1F (stereo unspecified)

- IC50 [1]: 0.41 µM
Compound: CCCCNC(=O)c1ccc(N2N=C(c3ccccc3)CC2c2ccc(OC)cc2)cc1 (stereo unspecified)

- IC50 [1]: 0.9 µM
Compound: COc1ccc(C2CC(C(C)(C)C)=NN2c2ccc(C(=O)O)cc2)cc1Cl (stereo unspecified)

- IC50 [1]: 0.06 µM
Compound: COc1ccc(C2CC(C(C)(C)C)=NN2c2ccc(C(=O)O)cc2)c(F)c1F (stereo unspecified)

- IC50 [3]: > 10 µM
- IC50 [4]: > 10 µM
- IC50 [5]: > 10 µM
- IC50 [6]: > 10 µM
- IC50 [7]: > 10 µM
- IC50 [8]: > 10 µM
- IC50 [9]: > 10 µM
- IC50 [10]: > 10 µM
- IC50 [11]: > 10 µM
- IC50 [12]: > 10 µM
- IC50 [13]: > 10 µM
- IC50 [14]: > 10 µM
- IC50 [15]: > 10 µM
- IC50 [1]: 0.004 µM
- IC50 [16]: > 10 µM
- EC50 [19]: 4.1 µM
- IC50 [20]: > 10 µM
Compound: COc1ccc(C2CC(C(C)(C)C)=NN2c2ccc(C(=O)N3CCN(C)CC3)cc2)c(F)c1F (stereo unspecified)
- Ratio IC50 (Homo sapiens [17]): > 2500
- Ratio IC50 (Homo sapiens [18]): > 2500

- IC50 [1]: 2.5 µM
Compound: COc1ccc(C2CC(c3ccc(O)cc3)=NN2c2ccc(C(=O)O)cc2)cc1 (stereo unspecified)

- IC50 [1]: 0.26 µM
Compound: COc1cc(F)c(C2CC(C(C)(C)C)=NN2c2ccc(C(=O)N3CCN(C)CC3)cc2)cc1F (stereo unspecified)

- IC50 [1]: 0.09 µM
Compound: COc1c(F)cc(C2CC(C(C)(C)C)=NN2c2ccc(C(=O)O)cc2)cc1F (stereo unspecified)
